Results gathered from unrelated publications.
Protocols differ between the studies behind these lines.
Target: Phosphorylase b kinase gamma catalytic chain, skeletal muscle/heart isoform (PHKG1, Homo sapiens, UniProt Q16816)

| SMILES | test | conditions | remaining binding [%] |
| --- | --- | --- | --- |
| O=C(c1ccc(Nc2ncc(Cl)c(-c3cc4ccccc4s3)n2)cc1)N1CCC(N2CCCC2)CC1 | binding, competition with immobilised ligand | 1 µM | 54 |
| CC1CCCN1c1nccc(-c2cnn3ncccc23)n1 (stereo not shown) | binding | 1 µM | 100 |
| CNC(=O)[C@@H]1CC[C@@H](n2c(-c3ccc4cnccc4c3)nc3ccc(C(=O)NCc4cccc(C(N)=O)c4)cc32)C1 | binding, competition with immobilised ligand | 1 µM | 100 |
| Cc1nc(N2CC[C@@H](O)C2)ncc1-c1cc(C(F)(F)F)cc2[nH]ncc12 | cell-free assay, competition with immobilised ligand | 1 µM | 81 |
| COc1cnc(Nc2cccc(S(N)(=O)=O)c2)nc1N1CCN(c2ccccc2)C(=O)C1 | binding, competition with immobilised ligand | 1 µM | 100 |
| N[C@H]1CCN(c2nccc(-c3cnn4ncccc34)n2)C1 | binding | 1 µM | 84 |
| C[C@@H](c1ccc(-n2cnc3c(N)ncnc32)cc1)N1CCc2nn(C)c(Cc3ccccc3)c2C1=O | binding, competition with immobilised ligand | 0.1 µM | 90 |
| c1cncc(-c2cccc(Nc3nccc(NC4CCCCC4)n3)c2)c1 | binding, competition with immobilised ligand | 10 µM | 75 |
| O=C(Nc1c[nH]nc1C(=O)NC1CCNCC1)c1cc(F)cc(F)c1 | binding, competition with immobilised ligand | 1 µM | 93 |
| O=C(NCCCN1CCOCC1)c1ccc(Nc2ncc(Cl)c(-c3ccc(Cl)s3)n2)cc1 | binding, competition with immobilised ligand | 1 µM | 56 |
| CCN1CCN(Cc2ccc(C(=O)Nc3ccc(C)c(Oc4ccc5c(c4)CC(=O)N5)c3)cc2C(F)(F)F)CC1 | binding, competition with immobilised ligand | 1 µM | 100 |
| Cc1cnn2ncc(-c3ccnc(N(C)C)n3)c2c1 | binding | 1 µM | 85 |
| CCC(=N\O)/C(C)=C/c1ccc(F)cc1 | cell-free assay, competition with immobilised ligand | 1 µM | 100 |
| O=C(c1ccc(Nc2ncc(Cl)c(-c3ccc(Cl)s3)n2)cc1)N1CCC(N2CCCC2)CC1 | binding, competition with immobilised ligand | 1 µM | 85 |
| O=C(NCc1ncc(C(F)(F)F)cc1Cl)c1ccc2c(c1)C1(CCS(=O)(=O)CC1)[C@@H](C1CC1)N2S(=O)(=O)c1ccc(F)cc1 | cell-free assay, competition with immobilised ligand | 1 µM | 100 |
| C[C@@H]1CCN(c2nccc(-c3cnn4ncccc34)n2)C1 | binding | 1 µM | 100 |
| CO[C@H]1CC[C@H](CNc2ccc(S(=O)(=O)NC(=O)c3ccc(N4CCN(CC5=C(c6ccc(Cl)cc6)CC(C)(C)CC5)CC4)cc3Oc3cnc4[nH]ccc4c3)cc2[N+](=O)[O-])CC1 | cell-free assay, competition with immobilised ligand | 1 µM | 100 |
| CN(CCCC(F)(F)F)c1nccc(-c2cnn3ncccc23)n1 | binding | 1 µM | 100 |
| O=C(O)[C@H]1[C@H](Cn2nnc3ccccc3c2=O)CC[C@@H]1C(=O)c1ccc(OCCC2CCOCC2)cc1 | cell-free assay, competition with immobilised ligand | 1 µM | 74 |
| FC(F)(F)Oc1cccc(-c2cnc3ccc(-c4ccncc4)nn23)c1 | cell-free assay, competition with immobilised ligand | 5 µM | 43 |
| CC1=C(C#N)C(c2ccc3c(c2)c(NC(=O)c2ccccc2C)nn3C)C(C#N)=C(C)N1 | cell-free assay, competition with immobilised ligand | 1 µM | 91 |
| F[C@@H]1CCN(c2nccc(-c3cnn4ncccc34)n2)C1 | binding | 1 µM | 100 |
